Measurements from ChEMBL document CHEMBL1221320, “N(G)-Acyl-argininamides as NPY Y(1) receptor antagonists: Influence of structurally diverse acyl substituents on stability and affinity” (Bioorg Med Chem, 2010).
pKi: −log10 of the molar value.

Key:
[1] = target: T1, Neuropeptide Y receptor type 1 (Homo sapiens, UniProt P25929); assay: Displacement of [3H]UR-MK114 from NPY1 receptor in human SK-N-MC cells; assay type: cell-based; conditions: for pKi: read-out: Ki
T1 sequence (P25929 whole entry): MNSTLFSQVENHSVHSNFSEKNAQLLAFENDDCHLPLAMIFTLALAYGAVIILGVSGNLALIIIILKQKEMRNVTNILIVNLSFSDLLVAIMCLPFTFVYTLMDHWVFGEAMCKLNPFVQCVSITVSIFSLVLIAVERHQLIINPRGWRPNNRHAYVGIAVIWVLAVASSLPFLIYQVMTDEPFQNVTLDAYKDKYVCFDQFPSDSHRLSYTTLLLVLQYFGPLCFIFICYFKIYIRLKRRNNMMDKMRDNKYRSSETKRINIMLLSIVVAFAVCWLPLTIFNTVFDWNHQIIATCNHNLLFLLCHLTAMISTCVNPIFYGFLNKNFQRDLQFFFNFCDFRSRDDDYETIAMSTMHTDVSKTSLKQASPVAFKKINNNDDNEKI
In short: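 Data were fitted with four-parameter sigmoidal curves. IC50 was converted to Ki by Cheng–Prusoff using the radioligand KD. Mean ± SEM of two or three independent experiments. Assay period from solution preparation to read-out was 60–90 min.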

[2] = Distribution coefficient, log D of the compound; assay type: physicochemical; conditions: octanol/water
In short: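 Calculated at pH 7.4 by ACD software. Experimental values came from RP-HPLC on a C18 column at 25 °C and 0.30 mL/min, using 10 mM ammonium acetate pH 7.4 versus acetonitrile (5→98% over 30 min). Injection was 2 µL of a 1 mM DMSO solution with diode-array detection. Retention time was calibrated against six reference compounds.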

[3] = target: T2, Neuropeptide Y receptor type 1 (Homo sapiens) (UniProt P25929); assay: Antagonist activity at NPY1 receptor in human HEL cells assessed as inhibition of NPY-induced calcium mobilization by Fura-2 assay; assay type: functional, cell-based
T2 sequence (whole entry): T1 sequence (P25929 whole entry)

Row | SMILES | pKi [1] | logD ([2]; read-out: logD) | Kb [3] [nM] | further results
1 | COC(=O)CCCCCCC(=O)NC(N)=NCCC[C@@H](NC(=O)C(c1ccccc1)c1ccccc1)C(=O)NCc1ccc(O)cc1 | 9.05 | 3.9 | – | –
2 | N=C(N)NCCC[C@@H](NC(=O)C(c1ccccc1)c1ccccc1)C(=O)NCc1ccc(O)cc1 | – | 0.7 | – | –
3 | NCc1cn(CCCC(=O)NC(N)=NCCC[C@@H](NC(=O)C(c2ccccc2)c2ccccc2)C(=O)NCc2ccc(O)cc2)nn1 | 8.17 | 1.7 | – | –
4 | N=C(NCCC[C@@H](NC(=O)C(c1ccccc1)c1ccccc1)C(=O)NCc1ccc(O)cc1)NC(=O)CCCc1ccc2ccc3cccc4ccc1c2c34 | 6.57 | 7.6 | – | –
5 | CCCCCCCCCCCCC#CC#CCCCCCCCCC(=O)NC(=N)NCCC[C@@H](NC(=O)C(c1ccccc1)c1ccccc1)C(=O)NCc1ccc(O)cc1 | 5.82 | – | 140 | –
6 | CCCCCCCCCCCCCCCC(=O)NC(=N)NCCC[C@@H](NC(=O)C(c1ccccc1)c1ccccc1)C(=O)NCc1ccc(O)cc1 | – | – | 170 | –
7 | COC(=O)CCNC(=O)CCCCCCC(=O)NC(N)=NCCC[C@@H](NC(=O)C(c1ccccc1)c1ccccc1)C(=O)NCc1ccc(O)cc1 | 6.59 | 2.9 | – | –
8 | N=C(NCCC[C@@H](NC(=O)C(c1ccccc1)c1ccccc1)C(=O)NCc1ccc(O)cc1)NC(=O)c1ccc2ccc3cccc4ccc1c2c34 | – | 7.2 | – | Ki ([1]; sk-n-mc): Not Active
9 | CC(=O)OC[C@@H](OC(C)=O)[C@@H](OC(C)=O)[C@H](OC(C)=O)[C@@H](OC(C)=O)C(=O)NC(N)=NCCC[C@@H](NC(=O)C(c1ccccc1)c1ccccc1)C(=O)NCc1ccc(O)cc1 | 7.08 | 3.5 | – | –
10 | N=C(NCCC[C@@H](NC(=O)C(c1ccccc1)c1ccccc1)C(=O)NCc1ccc(O)cc1)NC(=O)COCCOCCOCC(=O)NCCNC(=O)c1ccc2ccc3cccc4ccc1c2c34 | 7.23 | 6 | – | –
11 | CCCCCCCCCCCCCCCC(=O)NC(N)=NCCC[C@@H](NC(=O)C(c1ccccc1)c1ccccc1)C(=O)NCc1ccc(O)cc1 | 6.34 | – | – | logD [2]: 9.4
12 | CC(=O)OC[C@@H](OC(C)=O)[C@@H](OC(C)=O)[C@H](OC(C)=O)[C@@H](OC(C)=O)C(=O)NC(=N)NCCC[C@@H](NC(=O)C(c1ccccc1)c1ccccc1)C(=O)NCc1ccc(O)cc1 | – | – | 110 | –

More lines, main results first:

Row | pKi [1] | logD ([2]; read-out: logD) | Kb [3] [nM] | SMILES | further results
13 | – | -1.4 | – | N=C(N)NCCNC(=O)CCC(=O)NC(=N)NCCC[C@@H](NC(=O)C(c1ccccc1)c1ccccc1)C(=O)NCc1ccc(O)cc1 | –
14 | 7.14 | 0.7 | – | NC(=NCCC[C@@H](NC(=O)C(c1ccccc1)c1ccccc1)C(=O)NCc1ccc(O)cc1)NC(=O)CCCCCCC(=O)NCCC(=O)O | –
15 | 6.89 | -0.3 | 230 | N=C(NCCC[C@@H](NC(=O)C(c1ccccc1)c1ccccc1)C(=O)NCc1ccc(O)cc1)NC(=O)CCCCCCC(=O)NCCN | –
16 | – | 3.5 | – | N=C(NCCC[C@@H](NC(=O)C(c1ccccc1)c1ccccc1)C(=O)NCc1ccc(O)cc1)NC(=O)CCC(=O)NCCNC(=O)c1ccc(F)cc1 | –
17 | 7.39 | 0.9 | 510 | N=C(NCCC[C@@H](NC(=O)C(c1ccccc1)c1ccccc1)C(=O)NCc1ccc(O)cc1)NC(=O)CCC(=O)OC[C@H]1O[C@@H](O)[C@H](O)[C@@H](O)[C@H]1O | –
18 | – | -1.8 | – | N=C(NCCC[C@@H](NC(=O)C(c1ccccc1)c1ccccc1)C(=O)NCc1ccc(O)cc1)NC(=O)CCC(=O)NCCNCCN | –
19 | 8.52 | 1.8 | 0.4 | N=C(NCCC[C@@H](NC(=O)C(c1ccccc1)c1ccccc1)C(=O)NCc1ccc(O)cc1)NC(=O)CCCn1cc(CO)nn1 | –
20 | 7.29 | -0.3 | 18 | N=C(N)NCCCCCC(=O)NC(=N)NCCC[C@@H](NC(=O)C(c1ccccc1)c1ccccc1)C(=O)NCc1ccc(O)cc1 | –
21 | 7.40 | 4.6 | 1.1 | N=C(NCCC[C@@H](NC(=O)C(c1ccccc1)c1ccccc1)C(=O)NCc1ccc(O)cc1)NC(=O)CCCCCCC(=O)NCCC(=O)OCc1ccccc1 | –
22 | – | – | 14 | N=C(NCCC[C@@H](NC(=O)C(c1ccccc1)c1ccccc1)C(=O)NCc1ccc(O)cc1)NC(=O)CCCn1cc(CN)nn1 | –
23 | – | – | 450 | N=C(NCCC[C@@H](NC(=O)C(c1ccccc1)c1ccccc1)C(=O)NCc1ccc(O)cc1)NC(=O)CCCCCCC(=O)NCCC(=O)O | –
24 | – | -0.6 | – | CCC(=O)NCCNCCNC(=O)CCC(=O)NC(=N)NCCC[C@@H](NC(=O)C(c1ccccc1)c1ccccc1)C(=O)NCc1ccc(O)cc1 | –
25 | – | – | 170 | COC(=O)CCNC(=O)CCCCCCC(=O)NC(=N)NCCC[C@@H](NC(=O)C(c1ccccc1)c1ccccc1)C(=O)NCc1ccc(O)cc1 | –
26 | – | – | 0.06 | COC(=O)CCCCCCC(=O)NC(=N)NCCC[C@@H](NC(=O)C(c1ccccc1)c1ccccc1)C(=O)NCc1ccc(O)cc1 | –
27 | – | -1.3 | – | N=C(NCCC[C@@H](NC(=O)C(c1ccccc1)c1ccccc1)C(=O)NCc1ccc(O)cc1)NC(=O)CCC(=O)NCCN | –
